The values below come from ChEMBL document CHEMBL1124033, “N-aryl 3-halogenated azetidin-2-ones and benzocarbacephems, inhibitors of beta-lactamases” (J Med Chem, 1988).

The target of the assay is Beta-lactamase TEM (Escherichia coli, UniProt P62593). The assay is described as follows: Inhibition constant (Ki) for TEM-1 beta-lactamase. The essentials: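 Partially purified plasmid pBR322-encoded TEM-1 β-lactamase; computerized microacidimetric assay at pH 7, 37 °C. Time-dependent inactivation was checked by monitoring activity after enzyme preincubation with inhibitor at 1 to 100 concentrations.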
Sequence of Beta-lactamase TEM (P62593 whole entry): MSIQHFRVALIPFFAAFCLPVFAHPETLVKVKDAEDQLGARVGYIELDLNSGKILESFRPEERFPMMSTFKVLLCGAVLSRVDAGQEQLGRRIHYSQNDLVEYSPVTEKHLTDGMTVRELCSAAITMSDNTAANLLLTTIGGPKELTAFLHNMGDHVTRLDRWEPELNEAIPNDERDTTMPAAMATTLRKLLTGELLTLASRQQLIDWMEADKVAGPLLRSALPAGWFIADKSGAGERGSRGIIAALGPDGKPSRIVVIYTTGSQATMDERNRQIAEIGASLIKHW
The Ki is a dissociation constant, usually derived from enzyme kinetics or from competition with a known ligand. The low end stands for tighter binding, the high end for weaker binding. As to `Cc1onc(-c2ccccc2Cl)c1C(=O)N[C@@H]1C(=O)N2[C@@H]1SC(C)(C)[C@@H]2C(=O)O` [CLOXACILLIN], the Ki worked out at 13 µM.
Regarding `O=C(O)c1ccc2c(c1)N1C(=O)CC1CC2` (stereo unspecified), the Ki stood at 20 µM.
For `Cc1ccc(C(=O)O)cc1N1CC(Br)C1=O` (stereo unspecified), the affinity, expressed as Ki, was 40 µM.
For `Cc1ccc(C(=O)O)cc1N1CC(F)(F)C1=O`, the affinity, expressed as Ki, was 83 µM.
As for `Cc1ccc(C(=O)O)cc1N1CC(F)C1=O` (stereo unspecified), affinity was put at a Ki of 20 µM.
Molecule `O=C(O)c1ccc2c(c1)N1C(=O)CC1CC2Cl` (stereo unspecified) returned an inhibitory constant (Ki) of 50 µM.
Consider `CC1(C)S[C@@H]2[C@H](NC(=O)Cc3ccccc3)C(=O)N2[C@H]1C(=O)O` [PENICILLIN G], for which the Ki was determined as 20 µM.
`O=C(O)c1ccc2c(c1)N1C(=O)CC1CC2F` (stereo unspecified) returned a Ki of 39 µM.
`Cc1ccc(C(=O)O)cc1N1CCC1=O` displayed a Ki of 10 µM.
Next, `Cc1ccc(C(=O)O)cc1N1CC(Br)(Br)C1=O`: 160 µM; `Cc1ccc(C(=O)O)cc1N1CC(F)(Br)C1=O` (stereo unspecified): 60 µM.
